Data taken from ChEMBL document CHEMBL4311948, “Exploring the Natural Piericidins as Anti-Renal Cell Carcinoma Agents Targeting Peroxiredoxin 1” (J Med Chem, 2019).
The source made the active and inactive calls. The rule behind the calls is not given here.

How the values were obtained:
ACHN [1] = experiment: Antitumor activity against human ACHN cells xenografted in Balb/c nu/nu mouse assessed as tumor growth inhibition at 0.8 mg/kg, ip administered once daily for 21 days measured post-last dose by H and E staining-based assay; type: functional, organism-based
Summary of the method: (§1)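 Male athymic Balb/c nu/nu mice, four weeks old, acclimatised 1 week. 10^7 ACHN cells in 0.2 mL PBS injected into the right flank. At about 150 mm3, mice randomised into PBS control or 0.8 mg/kg groups, dosed ip daily for three weeks. Tumours measured by caliper (volume = 0.5 × L × W²) with body weight recorded. Endpoint tumour weight, sections stained by H&E and TUNEL. Tissue lysed for immunoblot.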

HK-2 = experiment: Cytotoxicity against human HK2 cells assessed as reduction in cell viability measured after 72 hrs by CCK8 assay; type: cell-based; settings: HK-2, 72 h
Summary of the method: (§2)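 Cells were grown in 10% FBS medium: MEM for ACHN, RPMI1640 for OS-RC-2 and 786-O, DMEM for HK-2. They were seeded at 400–800 cells/well in 384-well plates and treated with a range of compound concentrations or solvent control, with sorafenib as positive control. After 72 h, CCK-8 absorbance was read at 450 nm in triplicate, and IC50 was taken from dose-response curves.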

786-0 = experiment: Cytotoxicity against human 786-O cells assessed as reduction in cell viability measured after 72 hrs by CCK8 assay; type: functional, cell-based; settings: 786-0, 72 h; summary of the method: as §2
ACHN [2] = experiment: Down regulation of ETS1 mRNA expression in human ACHN cells at 25 to 50 nM measured after 24 hrs by qRT-PCR analysis; type: functional, cell-based
ACHN [3] = experiment: Down regulation of SLC2A1 mRNA expression in human ACHN cells at 25 to 50 nM measured after 24 hrs by qRT-PCR analysis; type: functional, cell-based
OS-RC-2 = experiment: Cytotoxicity against human OS-RC2 cells assessed as reduction in cell viability measured after 72 hrs by CCK8 assay; type: functional, cell-based; settings: OS-RC-2, 72 h; summary of the method: as §2
ACHN [4] = experiment: Antitumor activity against human ACHN cells xenografted in Balb/c nu/nu mouse assessed as tumor weight at 0.8 mg/kg, ip administered once daily for 21 days measured post-last dose by caliper method (reference value: 0.55 +/- 0.13 g); type: functional; summary of the method: as §1
ACHN [5] = experiment: Selectivity ratio of IC50 for cytotoxicity against human ACHN cells harboring shPRDX1 gene to IC50 for Cytotoxicity against human ACHN cells; type: functional
[6] = Toxicity in Balb/c nu/nu mouse xenografted with human ACHN cells assessed as effect on survival at 0.8 mg/kg, ip administered once daily for 21 days; type: organism-based; settings: in vivo, 504 h; summary of the method: as §1
ACHN [7] = experiment: Up regulation of PRDX1 mRNA expression in human ACHN cells at 25 to 50 nM measured after 24 hrs by qRT-PCR analysis; type: functional, cell-based
ACHN [8] = experiment: Down regulation of MET mRNA expression in human ACHN cells at 25 to 50 nM measured after 24 hrs by qRT-PCR analysis; type: functional, cell-based
Peroxiredoxin-1 = biological target: T1, Peroxiredoxin-1 (Homo sapiens, UniProt Q06830); experiment: Binding affinity to full-length human PRDX1 by surface plasmon resonance analysis
T1 sequence (Q06830 whole entry): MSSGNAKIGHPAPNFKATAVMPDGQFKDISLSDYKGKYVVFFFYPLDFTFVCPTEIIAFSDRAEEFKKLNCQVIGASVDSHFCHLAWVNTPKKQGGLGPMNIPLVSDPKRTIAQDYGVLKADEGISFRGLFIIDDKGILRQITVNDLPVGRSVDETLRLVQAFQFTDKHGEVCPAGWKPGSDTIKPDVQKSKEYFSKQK
Summary of the method: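 Full-length human PRDX1 immobilised on a CM5 chip (Biacore T100). Analyte concentration series diluted in 10 mM Hepes pH 7.4, injected over the protein surface and a protein-free reference surface in a single step.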

ACHN [9] = experiment: Down regulation of HK2 mRNA expression in human ACHN cells at 25 to 50 nM measured after 24 hrs by qRT-PCR analysis; type: functional, cell-based
ACHN [10] = experiment: Antitumor activity against human ACHN cells xenografted in Balb/c nu/nu mouse assessed as tumor growth inhibition at 0.8 mg/kg, ip administered once daily for 21 days measured post-last dose by TUNEL staining-based assay; type: functional, organism-based; summary of the method: as §1
[11] = biological target: T2, Peroxiredoxin-1 (Homo sapiens) (UniProt Q06830); experiment: Activation of PRDX1 in human ACHN cells assessed as reduction in reactive oxygen species level at 25 to 50 nM measured after 24 hrs by Cell-rox reagent-based flow cytometry
T2 sequence (whole entry): T1 sequence (Q06830 whole entry)
Summary of the method: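 ACHN cells grown 24 h in MEM + 10% FBS, reseeded at 2 × 10^4 cells/well and exposed to 0, 25 or 50 nM for 24 h. Harvested cells loaded with CellROX oxidative stress reagent 5 μM, 30 min at 37 °C in the dark, then read by flow cytometry. shPRDX1 line: stable knockdown selected with puromycin (1 μg/mL) before dosing. Mean ± SD.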

ACHN [12] = experiment: Cytotoxicity against human ACHN cells assessed as reduction in cell viability measured after 72 hrs by CCK8 assay; type: functional, cell-based; summary of the method: as §2
Mus musculus [13] = experiment: Up regulation of PRDX1 mRNA expression in human ACHN cells xenografted Balb/c nu/nu mouse at 0.8 mg/kg, ip administered once daily for 21 days measured post-last dose by qRT-PCR analysis; type: functional, organism-based
ACHN [14] = experiment: Down regulation of SOD2 mRNA expression in human ACHN cells at 25 to 50 nM measured after 24 hrs by qRT-PCR analysis; type: functional, cell-based
ACHN [15] = experiment: Up regulation of nuclear PRDX1 expression in human ACHN cells at 25 to 50 nM measured after 24 hrs by immunoblot analysis; type: functional, cell-based
Summary of the method: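 ACHN cells treated 24 h with 25 or 50 nM, then nuclear and cytosolic extracts prepared. Lysis in RIPA buffer, BCA quantitation, 30–50 μg protein resolved on 10% or 12% gels. Blotted with anti-PRDX1 (1:1000) and β-actin (1:3000), band ratio PRDX1/β-actin reported as fold change. Mean ± SD.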

ACHN [16] = experiment: Down regulation of LDHA mRNA expression in human ACHN cells at 25 to 50 nM measured after 24 hrs by qRT-PCR analysis; type: functional, cell-based
Mus musculus [17] = experiment: Up regulation of PRDX1 expression in human ACHN cells xenografted Balb/c nu/nu mouse at 0.8 mg/kg, ip administered once daily for 21 days measured post-last dose by immunoblot analysis; type: functional, organism-based; summary of the method: as §1
[18] = Toxicity in Balb/c nu/nu mouse xenografted with human ACHN cells assessed as decrease in body weight at 0.8 mg/kg, ip administered once daily for 21 days; type: organism-based; settings: in vivo, 504 h; summary of the method: as §1
[19] = biological target: T2, Peroxiredoxin-1 (Homo sapiens); experiment: Induction of PRDX1 nuclear translocation in human ACHN cells at 25 to 50 nM measured after 24 hrs by DAPI staining-based microscopic analysis; type: cell-based
Summary of the method: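 ACHN cells exposed 24 h to 25 or 50 nM, fixed in 4% paraformaldehyde 10 min and permeabilised with 0.5% Triton X-100. Blocked with 10% FBS, 4 °C, 12 h. Stained with anti-PRDX1 overnight, FITC secondary 2 h RT, DAPI nuclear counterstain. Confocal imaging scored mean fluorescence intensity (n = 9).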

ACHN [20] = experiment: Down regulation of HIF1A mRNA expression in human ACHN cells at 25 to 50 nM measured after 24 hrs by qRT-PCR analysis; type: functional, cell-based
ACHN [21] = experiment: Cytotoxicity against human ACHN cells harboring shPRDX1 gene assessed as reduction in cell viability measured after 72 hrs by CCK8 assay; type: functional, cell-based
Summary of the method: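 Transfectants were selected with puromycin (1 μg/mL), and knockdown was confirmed by immunoblot. Viability was read by CCK-8 after 72 h of compound exposure in 384-well plates at 400–800 cells/well in MEM with 10% FBS, and IC50 was taken from dose-response curves.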

ACHN [22] = experiment: Down regulation of EGFR mRNA expression in human ACHN cells at 25 to 50 nM measured after 24 hrs by qRT-PCR analysis; type: functional, cell-based
[23] = Toxicity in Balb/c nu/nu mouse xenografted with human ACHN cells assessed as decrease in body weight at 50 mg/kg, ip administered once daily for 21 days; settings: in vivo, 504 h
[24] = Toxicity in Balb/c nu/nu mouse xenografted with human ACHN cells assessed as effect on survival at 50 mg/kg, ip administered once daily for 21 days; type: organism-based; settings: in vivo, 504 h
Summary of the method: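 Nude mice (Balb/c nu/nu) bearing ACHN flank xenografts received sorafenib tosylate 50 mg/kg, given as a 10× stock in Cremophor EL diluted in PBS. Treatment alongside PBS control for three weeks. Survival and body weight monitored.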

ACHN [25] = experiment: Antitumor activity against human ACHN cells xenografted in Balb/c nu/nu mouse assessed as tumor weight at 50 mg/kg, ip administered once daily for 21 days measured post-last dose by caliper method (reference value: 0.55 +/- 0.13 g); type: functional
[26] = Homo sapiens, ACHN, 72 h, read-out: IC50

## C/C=C(\C)[C@H](O[C@@H]1O[C@H](CO)[C@@H](O)[C@H](O)[C@H]1O)[C@H](C)/C=C(C)/C=C/C/C(C)=C/Cc1nc(OC)c(OC)c(O)c1C
ACHN [1]
  TGI: Active
HK-2
  IC50: > 100 µM
786-0
  IC50: > 100 µM
ACHN [2]
  Activity: Active
ACHN [3]
  Activity: Active
OS-RC-2
  IC50: > 100 µM
ACHN [4]
  Activity: 0.23 g
ACHN [5]
  Ratio IC50: 4
[6]
  Activity: Non-Toxic
ACHN [7]
  Activity: Active
ACHN [8]
  Activity: Active
Peroxiredoxin-1
  Kd: 1.83 µM
ACHN [9]
  Activity: Active
ACHN [10]
  TGI: Active
[11]
  Activity: Active
ACHN [12]
  IC50: 0.21 µM
Mus musculus [13]
  Activity: Active
ACHN [14]
  Activity: Active
ACHN [15]
  Activity: Active
ACHN [16]
  Activity: Active
Mus musculus [17]
  Activity: Active
[18]
  Activity: Non-Toxic
[19]
  Activity: Active
ACHN [20]
  Activity: Active
ACHN [21]; [26]
  IC50: 0.96 µM
ACHN [22]
  Activity: Active

## COc1nc(C/C=C(\C)C/C(C)=C/C(C)=C/[C@@H](C)[C@@H](O)/C(C)=C/[C@](C)(O)[C@@H](C)O)c(C)c(O)c1OC
HK-2
  IC50: 44 µM
786-0
  IC50: > 100 µM
OS-RC-2
  IC50: 5.3 µM
ACHN [12]
  IC50: 2.4 µM
ACHN [21]; [26]
  IC50: 8.2 µM

## COc1nc(C/C=C(\C)C/C=C/C(C)=C/[C@@H](C)[C@@H](O[C@@H]2O[C@H](CO)[C@@H](O)[C@H](O)[C@H]2O)/C(C)=C/CO)c(C)c(O)c1OC
HK-2
  IC50: > 100 µM
786-0
  IC50: > 100 µM
OS-RC-2
  IC50: > 100 µM
ACHN [12]
  IC50: 7.21 µM
ACHN [21]; achn
  IC50: Not Active

## CNC(=O)c1cc(Oc2ccc(NC(=O)Nc3ccc(Cl)c(C(F)(F)F)c3)cc2)ccn1 [SORAFENIB]
[23]
  Activity: Toxic
HK-2
  IC50: 2.6 µM
786-0
  IC50: 13 µM
OS-RC-2
  IC50: 14 µM
ACHN [12]
  IC50: 3.3 µM
[24]
  Activity: Non-Toxic
ACHN [21]; achn
  IC50: Not Active
ACHN [25]
  Activity: 0.12 g

## COc1nc(C/C=C(\C)C/C(C)=C/C(C)=C/[C@@H](C)[C@@H](O)/C(C)=C/[C@@](C)(O)[C@H](C)O)c(C)c(O)c1OC
HK-2
  IC50: 63 µM
786-0
  IC50: > 100 µM
OS-RC-2
  IC50: 4.1 µM
ACHN [12]
  IC50: 3.8 µM
ACHN [21]; [26]
  IC50: 13 µM
